# Legend:
# HEK293 = assay: Cytotoxicity against HEK293 cells assessed as decrease in viable cells at 50 uM after 48 hrs by aqueous one solution cell proliferation assay relative to control; assay type: cell-based; settings: human, hek293, 48 h
# Method in brief: (§1)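 HEK293 cells were seeded overnight, then exposed to 0–100 μM compound for 48 h at 37 °C in 5% CO₂. MTS reagent was added for a further 2 h and absorbance read at 490 nm. Viability is given as % relative to DMSO vehicle control. Two experiments, each in quadruplicate.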
# [1] = Cytotoxicity against HEK293 cells assessed as viable cells at 0.1 uM after 48 hrs by aqueous one solution cell proliferation assay relative to control; assay type: cell-based; settings: human, read-out: Activity; method in brief: as §1
# [2] = Cytotoxicity against HEK293 cells assessed as viable cells at 100 uM after 48 hrs by aqueous one solution cell proliferation assay relative to control; assay type: cell-based; settings: human, read-out: Activity; method in brief: as §1
# [3] = target: T1, Peroxisome proliferator-activated receptor alpha (Homo sapiens) (UniProt Q07869); assay: Agonist activity at human PPARalpha expressed in HEK293 cells co-transfected with PPRE assessed as beta-galactosidase signal at 40 uM after 48 hrs by reporter gene assay relative to control; assay type: functional, cell-based
# T1 sequence (whole entry): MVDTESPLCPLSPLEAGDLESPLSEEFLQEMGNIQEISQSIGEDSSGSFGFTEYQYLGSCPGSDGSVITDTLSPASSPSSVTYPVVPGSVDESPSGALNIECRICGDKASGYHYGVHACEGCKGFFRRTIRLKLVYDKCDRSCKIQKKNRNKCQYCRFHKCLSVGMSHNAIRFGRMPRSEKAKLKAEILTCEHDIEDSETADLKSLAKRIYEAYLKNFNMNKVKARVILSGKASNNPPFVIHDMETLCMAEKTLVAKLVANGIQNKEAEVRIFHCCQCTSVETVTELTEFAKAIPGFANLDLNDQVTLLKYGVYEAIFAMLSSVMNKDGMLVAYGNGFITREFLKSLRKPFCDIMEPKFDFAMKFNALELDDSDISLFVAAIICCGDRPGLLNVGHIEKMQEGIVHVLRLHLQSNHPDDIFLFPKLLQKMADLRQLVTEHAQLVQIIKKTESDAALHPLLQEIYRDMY
# Method in brief: (§2)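 Human PPARα transactivation in HEK293 cells grown in DMEM/F-12 with 10% heat-inactivated FBS. Cells were transfected with FuGENE 6 using a PPRE-luciferase reporter, pBI-G-hPPARα and a β-galactosidase control plasmid. After 24 h they were replated at 5 × 10⁴ cells/well, attached overnight, then dosed for 48 h with 0.1% DMSO as vehicle. Luciferase was normalized to β-gal and expressed as fold over vehicle. Two experiments, each in triplicate.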
# [4] = target: T2, Peroxisome proliferator-activated receptor gamma (Homo sapiens, UniProt P37231); assay: Agonist activity at human PPARgamma assessed as luciferase activity by transactivation assay; assay type: functional
# T2 sequence (P37231 whole entry): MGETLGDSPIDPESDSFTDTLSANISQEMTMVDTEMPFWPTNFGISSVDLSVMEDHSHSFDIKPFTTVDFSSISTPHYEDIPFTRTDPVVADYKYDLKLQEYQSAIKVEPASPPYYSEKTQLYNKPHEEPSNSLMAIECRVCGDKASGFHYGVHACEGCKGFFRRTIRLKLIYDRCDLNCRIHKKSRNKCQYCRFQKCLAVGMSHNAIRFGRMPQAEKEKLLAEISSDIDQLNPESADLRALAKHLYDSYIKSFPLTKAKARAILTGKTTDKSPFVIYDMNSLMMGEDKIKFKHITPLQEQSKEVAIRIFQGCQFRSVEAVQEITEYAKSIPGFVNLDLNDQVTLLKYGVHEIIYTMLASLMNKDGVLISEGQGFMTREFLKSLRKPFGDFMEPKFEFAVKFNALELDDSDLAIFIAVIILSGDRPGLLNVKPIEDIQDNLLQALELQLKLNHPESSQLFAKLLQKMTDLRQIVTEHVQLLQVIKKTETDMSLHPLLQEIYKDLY
# Method in brief: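 Transiently transfected HEK293 (PPRE-luciferase reporter plus pSG5-hPPARγ1 and β-gal control), compound exposure 48 h. EC50 is the ligand concentration giving half-maximal fold induction of β-gal-normalized luciferase, fitted by nonlinear regression. Means of three experiments.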
# [5] = target: T1, Peroxisome proliferator-activated receptor alpha (Homo sapiens); assay: Agonist activity at human PPARalpha expressed in HEK293 cells co-transfected with PPRE assessed as beta-galactosidase signal at 25 uM after 48 hrs by reporter gene assay relative to control; assay type: functional, cell-based; method in brief: as §2
# [6] = target: T3, Peroxisome proliferator-activated receptor alpha (Homo sapiens, UniProt Q07869); assay: Agonist activity at human PPARalpha assessed as luciferase activity by transactivation assay; assay type: functional
# T3 sequence (Q07869 whole entry): T1 sequence (whole entry)
# [7] = Cytotoxicity against HEK293 cells assessed as viable cells at 10 uM after 48 hrs by aqueous one solution cell proliferation assay relative to control; assay type: cell-based; settings: human, read-out: Activity; method in brief: as §1
# [8] = Cytotoxicity against HEK293 cells assessed as viable cells at 50 uM after 48 hrs by aqueous one solution cell proliferation assay relative to control; assay type: cell-based; settings: human, read-out: Activity; method in brief: as §1
# [9] = target: T4, Peroxisome proliferator-activated receptor gamma (Homo sapiens) (UniProt P37231); assay: Agonist activity at human PPARgamma expressed in HEK293 cells co-transfected with PPRE assessed as beta-galactosidase signal at 25 uM after 48 hrs by reporter gene assay relative to control; assay type: functional, cell-based
# T4 sequence (whole entry): T2 sequence (P37231 whole entry)
# Method in brief: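 HEK293 cells were transfected with FuGENE 6 using a PPRE-luciferase reporter, pSG5-hPPARγ1 and a β-galactosidase control plasmid. After 24 h they were replated at 5 × 10⁴ cells/well, attached overnight, then treated for 48 h with 0.1% DMSO as vehicle. Luciferase was read, normalized to the β-gal signal and reported as fold activation over vehicle. Mean of two experiments in triplicate.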
fold change (FC) [3],EC50 [4],fold change (FC) [5],EC50 [6],fold change (FC) [9],SMILES,Activity (HEK293),"viability at 48 h, 0.1 µM [1]","viability at 48 h, 100 µM [2]","viability at 48 h, 10 µM [7]","viability at 48 h, 50 µM [8]"
,,,,,CC(C)OC(=O)C(C)(C)Oc1ccc(C(=O)c2ccc(Cl)cc2)cc1 [FENOFIBRATE],38%,> 90%,,,
43,22.3 µM,16.5,23.1 µM,57.5,COc1cccc(-c2coc3cc(O)ccc3c2=O)c1,,,> 60%,> 90%,> 67%

# Reference: ChEMBL document CHEMBL1154598, “7-Hydroxy-benzopyran-4-one derivatives: a novel pharmacophore of peroxisome proliferator-activated receptor alpha and -gamma (PPARalpha and gamma) dual agonists” (J Med Chem, 2009)
